This is an account of results in ChEMBL document CHEMBL1157061, “Polybioside, a neuroactive compound from the venom of the social wasp Polybia paulista” (J Nat Prod, 2010).

Data set [1] deals with Rattus norvegicus. Description: Neurotoxicity in Wistar rat assessed as partial closing of eyelids with porphyrin accumulation at 10 ng/kg, icv after 10 mins up to 30 mins. It is filed as toxicity, organism-based, Eyelid. As to conditions: in vivo, icv_or_intrathecal, 1e-05 mg/kg. The procedure, abridged: (§1)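 Adult male Wistar rats (250-300 g, acclimated one week) received 10 ng/kg ICV in 0.9% saline through a cannula placed about 2 h earlier. Behaviour was observed afterwards, including convulsions, piloerection and eye signs. Sensorimotor reflexes were scored by righting reflex and wire suspension test, with follow-up to recovery at 80 min.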

A further data set concerns Hypothalamus. As to the kind of experiment: Neuronal activity in Wistar rat brain paraventricular nucleus of hypothalamus assessed as c-Fos-immunoreactive neurons at 0.1 ug/ul, icv after 2 hrs by immunohistochemistry analysis. It is filed as functional, tissue-based. The procedure, abridged: (§2)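 Adult male Wistar rats (250-300 g) were acclimated for one week and handled twice daily. An ICV cannula was placed about 2 h before dosing. Compound was given ICV in 10 µL 0.9% saline; saline-only controls (n = 3). After 2 h, rats were perfused with 4% formaldehyde (pH 9.5). Coronal 30 µm sections were stained with rabbit anti-c-Fos (1:5000, 18 h, RT), biotinylated goat anti-rabbit, ABC and DAB, with thionin counterstain. Immunoreactive cells were counted in fixed areas; Student's t-test, p<0.05.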

Data set [2] relates to Brain. As to the kind of experiment: Neuronal activity in Wistar rat brain dorsomedial hyphalamic nucleus assessed as c-Fos-immunoreactive neurons at 0.1 ug/ul, icv after 2 hrs by immunohistochemistry analysis. It is filed as functional, tissue-based. The procedure, abridged:
as §2

In data set [3] the test system is Brain. As to the kind of experiment: Neuronal activity in Wistar rat brain reuniens nucleus assessed as c-Fos-immunoreactive neurons at 0.1 ug/ul, icv after 2 hrs by immunohistochemistry analysis. The format is functional, tissue-based. The procedure, abridged:
as §2

Data set [4] has as its system Rattus norvegicus. As to the kind of experiment: Neurotoxicity in Wistar rat assessed as convulsion at 10 ng/kg, icv after 5 mins. The format is toxicity, organism-based. To be noted: in vivo, icv_or_intrathecal, 1e-05 mg/kg. The procedure, abridged: as §1
The subject of data set [5] is Rattus norvegicus. Description: Neurotoxicity in Wistar rat assessed as loss of sensor motor reflexes at 10 ng/kg, icv after 30 mins by wire suspension test. The format is toxicity, organism-based. To be noted: in vivo, icv_or_intrathecal, 1e-05 mg/kg, 0.5 h. The procedure, abridged: as §1
The subject of data set [6] is Rattus norvegicus. As to the kind of experiment: Neurotoxicity in Wistar rat at 100 ng/kg, iv. It is filed as toxicity, organism-based. As to conditions: in vivo, 0.0001 mg/kg. The procedure, abridged:
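Given peripherally at 100 ng/kg through an intravenous catheter placed in Wistar rats anaesthetised with chloral hydrate (7%, 350 mg/kg ip), to test passage across the blood-brain barrier; behaviour was then observed.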

In data set [7] the test system is Brain. As to the kind of experiment: Neuronal activity in Wistar rat brain anterior hyphalamic area assessed as c-Fos-immunoreactive neurons at 0.1 ug/ul, icv after 2 hrs by immunohistochemistry analysis. It is filed as functional, tissue-based. The procedure, abridged: as §2
Data set [8] deals with Rattus norvegicus. As to the kind of experiment: Neurotoxicity in Wistar rat assessed as localized diffuse piloerection around neck at 10 ng/kg, icv up to 10 mins. It is filed as toxicity, organism-based. To be noted: in vivo, icv_or_intrathecal, 1e-05 mg/kg. The procedure, abridged: as §1
In data set [9] the test system is Rattus norvegicus. As to the kind of experiment: Neuronal activity in Wistar rat brain lateral septal nucleus dorsal assessed as c-Fos-immunoreactive neurons at 0.1 ug/ul, icv after 2 hrs by immunohistochemistry analysis. The format is functional, tissue-based. The procedure, abridged:
as §2

Data set [10] deals with Rattus norvegicus. Description: Neurotoxicity in Wistar rat assessed as localized diffuse piloerection on head at 10 ng/kg, icv up to 10 mins. It is filed as toxicity, organism-based. To be noted: in vivo, icv_or_intrathecal, 1e-05 mg/kg. The procedure, abridged:
as §1

Data set [11] deals with Rattus norvegicus. As to the kind of experiment: Neuronal activity in Wistar rat brain rhomboid nucleus assessed as c-Fos-immunoreactive neurons at 0.1 ug/ul, icv after 2 hrs by immunohistochemistry analysis. As to conditions: Rhomboidal nucleus. The format is functional, tissue-based. The procedure, abridged:
as §2

The subject of a further data set is Hippocampus. As to the kind of experiment: Neuronal activity in Wistar rat brain hippocampus assessed as c-Fos-immunoreactive neurons at 0.1 ug/ul, icv after 2 hrs by immunohistochemistry analysis. The format is functional, tissue-based. The procedure, abridged:
as §2

Data set [12] deals with Rattus norvegicus. Description: Neurotoxicity in Wistar rat assessed as tonic clonic crises at 10 ng/kg, icv up to 10 mins. The format is toxicity, organism-based. As to conditions: in vivo, icv_or_intrathecal, 1e-05 mg/kg. The procedure, abridged:
as §1

The subject of the next data set is Thalamus. As to the kind of experiment: Neuronal activity in Wistar rat brain paraventricular nucleus of thalamus assessed as c-Fos-immunoreactive neurons at 0.1 ug/ul, icv after 2 hrs by immunohistochemistry analysis. It is filed as functional, tissue-based. The procedure, abridged:
as §2

For data set [13], the system named is Rattus norvegicus. As to the kind of experiment: Neuronal activity in Wistar rat brain piriform cortex assessed as c-Fos-immunoreactive neurons at 0.1 ug/ul, icv after 2 hrs by immunohistochemistry analysis. It is filed as functional, tissue-based. The procedure, abridged: as §2
For data set [14], the system named is Brain. Description: Neuronal activity in Wistar rat brain dorsal intermediate nucleus assessed as c-Fos-immunoreactive neurons at 0.1 ug/ul, icv after 2 hrs by immunohistochemistry analysis. It is filed as functional, tissue-based. The procedure, abridged:
as §2

The source made the active and inactive calls. No cut-off for these calls is given here.

In the case of `N=C(CCc1c[nH]cn1)O[C@H]1O[C@H](CO)[C@@H](O)[C@H](O)[C@H]1O` [POLYBIOSIDE], the Activity entry with Rattus norvegicus [1], in the data set on Rattus norvegicus [4], in the data set with Rattus norvegicus [5], with Rattus norvegicus [6], in the data set on Rattus norvegicus [8] and in the data set on Rattus norvegicus [10] was “Toxic” each time. Also, the Activity entry with Rattus norvegicus [12] is on record as “Toxic”. Further, the result in the data set with Hypothalamus, with Brain [2], in the data set on Brain [3], in the data set with Brain [7], in the data set with Rattus norvegicus [9] and in the data set with Rattus norvegicus [11] was Active. The result in the data set on Hippocampus, with Thalamus, with Rattus norvegicus [13] and in the data set with Brain [14] was Active.
